Data published in ChEMBL document CHEMBL3414543, “Novel series of benzoquinones with high potency against 5-lipoxygenase in human polymorphonuclear leukocytes” (Eur J Med Chem, 2015).

Tests used:
[1] = target: T1, Polyunsaturated fatty acid 5-lipoxygenase (Homo sapiens, UniProt P09917); assay: Inhibition of 5-LOX in A23187-stimulated human blood PMNL assessed as reduction in lipoxygenase products formation pre-incubated for 15 mins followed by stimulation with A23187 for 10 mins by RP-HPLC based cell based assay
T1 sequence (P09917 whole entry): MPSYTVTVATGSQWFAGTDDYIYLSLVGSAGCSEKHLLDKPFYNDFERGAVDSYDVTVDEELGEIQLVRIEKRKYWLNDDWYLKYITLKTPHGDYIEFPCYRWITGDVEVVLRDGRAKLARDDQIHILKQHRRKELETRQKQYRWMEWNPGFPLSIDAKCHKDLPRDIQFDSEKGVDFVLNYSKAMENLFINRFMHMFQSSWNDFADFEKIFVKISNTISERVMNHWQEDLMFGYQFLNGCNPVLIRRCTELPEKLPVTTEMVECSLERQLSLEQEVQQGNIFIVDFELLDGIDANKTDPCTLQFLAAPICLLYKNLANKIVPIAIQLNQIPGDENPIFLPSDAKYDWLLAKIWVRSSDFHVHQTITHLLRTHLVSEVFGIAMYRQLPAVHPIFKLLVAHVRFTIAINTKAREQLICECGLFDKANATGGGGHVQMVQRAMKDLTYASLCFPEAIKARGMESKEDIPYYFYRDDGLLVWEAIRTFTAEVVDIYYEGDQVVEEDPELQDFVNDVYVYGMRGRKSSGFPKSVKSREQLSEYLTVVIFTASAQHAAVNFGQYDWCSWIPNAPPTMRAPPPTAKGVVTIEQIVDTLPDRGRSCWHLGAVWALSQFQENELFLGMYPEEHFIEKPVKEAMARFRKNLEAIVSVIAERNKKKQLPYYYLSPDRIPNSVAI
Summary of the method: (§1)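 Human PMNL (5 × 10⁶ in 1 ml PBS pH 7.4, 1 mg/ml glucose, 1 mM CaCl₂), preincubated 15 min at 37 °C with compound or 0.1% DMSO, then stimulated 10 min at 37 °C with A23187, with or without AA. 5-LO products measured. Values are mean ± S.E. of 3–4 independent experiments. IC₅₀ read graphically from 4–5 concentrations.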

[2] = target: T2, Polyunsaturated fatty acid lipoxygenase ALOX15 (Homo sapiens) (UniProt P16050); assay: Inhibition of 15-LOX-1 in human blood PMNL assessed as remaining activity by measuring 15-HETE synthesis at 10 uM
T2 sequence (whole entry): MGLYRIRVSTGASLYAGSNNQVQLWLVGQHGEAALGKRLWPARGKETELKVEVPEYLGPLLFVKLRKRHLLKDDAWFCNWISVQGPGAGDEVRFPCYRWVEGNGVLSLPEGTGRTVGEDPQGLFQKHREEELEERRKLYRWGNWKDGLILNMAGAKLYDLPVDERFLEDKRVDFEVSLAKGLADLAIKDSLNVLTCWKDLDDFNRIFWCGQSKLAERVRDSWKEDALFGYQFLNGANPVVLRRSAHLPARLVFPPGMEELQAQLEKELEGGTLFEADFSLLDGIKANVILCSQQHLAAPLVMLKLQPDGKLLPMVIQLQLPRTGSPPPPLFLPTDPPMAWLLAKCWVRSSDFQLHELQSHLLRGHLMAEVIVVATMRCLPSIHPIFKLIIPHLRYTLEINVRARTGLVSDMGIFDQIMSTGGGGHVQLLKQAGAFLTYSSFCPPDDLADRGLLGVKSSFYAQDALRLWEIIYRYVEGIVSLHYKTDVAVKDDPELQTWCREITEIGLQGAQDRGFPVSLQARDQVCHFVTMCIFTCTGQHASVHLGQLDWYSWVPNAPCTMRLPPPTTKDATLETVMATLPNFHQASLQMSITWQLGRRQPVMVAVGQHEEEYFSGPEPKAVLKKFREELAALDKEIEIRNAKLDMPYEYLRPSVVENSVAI
Summary of the method: (§2)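 PMNL isolated from heparinized blood of fasted healthy donors by dextran sedimentation and Nycoprep centrifugation, with hypotonic lysis of erythrocytes. Cells at 5 × 10⁶ in 1 ml PBS pH 7.4 with 1 mg/ml glucose and 1 mM CaCl₂, preincubated 15 min at 37 °C with compound or 0.1% DMSO vehicle, then stimulated 10 min at 37 °C. 12-HETE or 15-HETE formation measured.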

[3] = target: T1, Polyunsaturated fatty acid 5-lipoxygenase; assay: Inhibition of 5-LOX in A23187-stimulated human blood PMNL assessed as reduction in lipoxygenase products formation in presence of arachidonic acid pre-incubated for 15 mins followed by stimulation with A23187 for 10 mins by RP-HPLC based cell based assay; summary of the method: as §1
[4] = target: T3, Polyunsaturated fatty acid lipoxygenase ALOX12 (Homo sapiens) (UniProt P18054); assay: Inhibition of 12-LOX in human blood PMNL assessed as remaining activity by measuring 12-HETE synthesis at 10 uM; summary of the method: as §2
T3 sequence (whole entry): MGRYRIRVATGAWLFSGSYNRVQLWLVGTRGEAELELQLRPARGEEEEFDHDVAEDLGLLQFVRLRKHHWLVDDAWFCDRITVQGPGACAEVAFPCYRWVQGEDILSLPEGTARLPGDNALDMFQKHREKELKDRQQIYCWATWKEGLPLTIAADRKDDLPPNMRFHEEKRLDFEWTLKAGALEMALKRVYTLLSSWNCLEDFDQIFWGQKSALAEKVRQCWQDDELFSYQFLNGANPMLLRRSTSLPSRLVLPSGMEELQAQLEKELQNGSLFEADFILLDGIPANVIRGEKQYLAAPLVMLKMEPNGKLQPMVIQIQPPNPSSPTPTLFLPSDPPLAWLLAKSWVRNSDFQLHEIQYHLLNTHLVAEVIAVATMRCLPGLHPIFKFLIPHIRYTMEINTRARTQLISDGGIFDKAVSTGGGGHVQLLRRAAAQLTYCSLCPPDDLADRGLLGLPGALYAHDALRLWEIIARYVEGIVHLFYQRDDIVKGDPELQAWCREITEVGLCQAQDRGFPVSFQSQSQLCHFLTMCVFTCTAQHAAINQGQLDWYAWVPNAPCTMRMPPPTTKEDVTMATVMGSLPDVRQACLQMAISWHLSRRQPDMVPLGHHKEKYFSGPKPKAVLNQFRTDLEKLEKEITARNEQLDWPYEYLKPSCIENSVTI

[5] = target: T1, Polyunsaturated fatty acid 5-lipoxygenase; assay: Inhibition of human recombinant 5-LOX expressed in Escherichia coli BL21 incubated for 10 mins in presence of arachidonic acid by RP-HPLC based cell-free assay
Summary of the method: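 Recombinant human 5-LO, semi-purified from a 40,000 × g lysate supernatant on ATP-agarose, diluted in ice-cold PBS with 1 mM EDTA and 1 mM ATP. Preincubated 10 min at 4 °C with compound or 0.1% DMSO, warmed 30 s at 37 °C, then started with 2 mM CaCl₂ plus 20 µM AA. Reaction 10 min at 37 °C, stopped with cold methanol, products by RP-HPLC. IC₅₀ from 4–5 concentrations.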

Row | Compound | IC50 [1] [nM] | Activity [2] [%] | IC50 [3] [nM] | Activity [4] [%] | IC50 [5] [nM]
1 | CCCCCCCCCCC1=C(O)C(=O)C=C(O)C1=O | 2000 | 90 | 7100 | 76 | 180
2 | CCCCCCCCCCCCCCCC1=C(O)C(=O)C=C(OC)C1=O | 390 | 103 | 860 | 92.8 | 270
3 | CCCCCCCCCCCCCCC1=C(OC)C(OC)=CC(=O)C1=O | 120 | 139 | 90 | 87.3 | 40
4 | CCCCCCCCCCCCCC1=C(OC)C(=O)C=C(OC)C1=O | 230 | 84.1 | 310 | 58.8 | 260
5 | CCCCCCCCCCCCC1=C(O)C(=O)C=C(O)C1=O | 4600 | 65.1 | 3900 | 90.6 | 170
6 | N#C/C(=C\c1ccc(O)c(O)c1)C(=O)OC/C=C/c1ccccc1 | – | 5.2 | – | 0.91 | –
7 | CCCCCCC1=C(OC)C(OC)=CC(=O)C1=O | 330 | 91.7 | 990 | 18.6 | 2600
8 | CCCCCCCCCCCCCCC1=C(O)C(=O)C=C(O)C1=O | 3100 | 139 | 5100 | 101 | 170
9 | CCCCCCCCCCCCCCCC1=C(OC)C(=O)C=C(OC)C1=O | 390 | 115 | 860 | 87.3 | 270
10 | CCCCCCCCCCCC1=C(OC)C(=O)C=C(OC)C1=O | 200 | 93.4 | 590 | 161 | 930
11 | CCCCCCCCCCC1=C(OC)C(=O)C=C(OC)C1=O | 600 | – | 1700 | 144 | 1800
12 | CCCCCCCCCCCCCC1=C(O)C(=O)C=C(O)C1=O [Rapanone] | 2500 | 124 | 4700 | 84.3 | 220
13 | COC1=CC(=O)C(=O)C(C/C=C(\C)CC/C=C(\C)CCC=C(C)C)=C1OC | 150 | 174 | 100 | 211 | 300
14 | CCCCCCCCC1=C(OC)C(OC)=CC(=O)C1=O | 380 | 102 | 820 | 59.3 | 330
